Experimental data taken from paper PMC7610887 (Journal of psychopharmacology (Oxford, England), 2019).
Where “and” joins values, the source holds several entries; their conditions need not be identical. Equal entries are not always repeated. Where two headings read alike, the source gives them in different places.

How the values were obtained:
[1] = target: Homomeric human GluA1 flip isoform (hGluA1i) (Homo sapiens, UniProt P42261); test: Intracellular Ca2+ influx assay; format: cell-based; settings: relative to positive control LY404187
How it was run: (§1)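 AMPA receptor flip isoforms expressed in HEK-293 cells: hGluA1i, hGluA3i, hGluA4i and rat GluA2i by lipofectamine transient transfection, and hGluA2i stably. All were Q-unedited in TM2. Cells were seeded on poly-D-lysine 2 days before assay and loaded with Fluo-4AM (2 μM final) for 60 min in the dark in HEPES buffer, pH 7.3. Test compound (1:3 serial dilution) was added with glutamate (100 μM final), and FLIPR fluorescence was read. Maximum response was scaled to LY404187 run on each plate.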

hGluA2i AMPAR = hGluA2i AMPAR (Homo sapiens, UniProt P42262); test: Intracellular Ca2+ influx assay; format: cell-based
How it was run: as §1

Male Wistar rats [2] = test: Passive avoidance, scopolamine-induced deficit; format: in vivo, rat
[3] = 7-day dose-range finding study, rat; format: in vivo; settings: rat, plasma, po, 1600 mg/kg
rat [4] = test: 7-day dose-range finding study, rat; format: in vivo; settings: doses of up to 1,600 mg/kg, 7-day
[5] = 4-week GLP safety assessment study, rat; format: in vivo; settings: rat, plasma, po, 800 mg/kg
rat [6] = test: 4-week GLP safety assessment study, rat; format: in vivo
Human GluK2 receptors = test: Ca2+ flux assay or whole-cell patch clamp, GluK2; format: cell-based; settings: Ca2+ flux assay or whole-cell patch clamp (data not shown)
How it was run: (§2)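 Kainate receptors in HEK cells: hGluK1 (Q-unedited) by lipofectamine transient transfection, hGluK2 stably expressed. Cells were seeded 24 h before assay. In the Ca2+ flux format, cells were loaded with Fluo-4AM (2 μM final) for 60 min in the dark, washed, then given test compound (1:3 serial dilution) plus glutamate (100 μM final), with FLIPR fluorescence read-out.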

[7] = In vivo electrophysiology, dentate gyrus population spike; parameters: species or system rat; settings: male, Lister hooded, rat, brain, iv
anaesthetised rats = test: as above; parameters: species or system rat; settings: 10 mg/kg i.v.; vehicle 70%
dog [8] = test: 4-week GLP safety assessment study, dog; format: in vivo
hGluA3i AMPAR = hGluA3i AMPAR (Homo sapiens, UniProt P42263); test: Intracellular Ca2+ influx assay; format: cell-based
How it was run: as §1

hGluA2 AMPARs = hGluA2 AMPARs (Homo sapiens, UniProt P42262); test: Recombinant receptor whole-cell electrophysiology; format: cell-based; settings: 1 mM glutamate
How it was run: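 HEK cells stably expressing hGluA2 were plated on poly-D-lysine coverslips and used 1-2 days later. Perforated-patch whole-cell recording at -60 mV used 2-5 MΩ pipettes, NaCl/HEPES external solution (pH 7.35) and CsCl/EGTA internal solution (pH 7.3). Glutamate (1 mM) was applied by fast perfusion for 2 s every 30 s, with or without test compound. Responses were related to the current from 1 mM glutamate alone.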

rat GluA2i AMPAR = rat GluA2i AMPAR (Rattus norvegicus, UniProt P19491); test: Intracellular Ca2+ influx assay; format: cell-based
How it was run: as §1

[9] = system: Heteromeric hGluN1A/GluN2B NMDARs; test: Ca2+ flux assay or whole-cell patch clamp, NMDAR; format: cell-based, human; settings: Ca2+ flux assay or whole-cell patch clamp (data not shown)
How it was run: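 HEK-293 cells were transduced with hGluN1A and hGluN2B BacMam vectors in the presence of 500 μM ketamine, then plated on poly-D-lysine, still with 500 μM ketamine, for 24 h. In the Ca2+ flux format, cells were loaded with Fluo-4AM (2 μM final) for 60 min, washed, then given test compound (1:3 serial dilution) plus glutamate (100 μM final), with FLIPR fluorescence read-out.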

[10] = system: native neuronal AMPARs in rat cultured hippocampal neurons; test: Native receptor electrophysiology in cultured hippocampal neurons; format: cell-based
How it was run: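 Hippocampi from embryonic rats were trypsinised (0.05%, 30 min, 37 °C), dissociated and grown in Neurobasal/B27 for 5-13 days. Whole-cell voltage clamp was held at -70 mV, with AMPA (30 μM) applied for 2 s every 30 s by fast perfusion, with test compound at 1 nM-10 μM. Charge transfer, desensitisation and deactivation were compared with AMPA alone by paired t-test.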

Novel object recognition = settings: rat, in vivo, 0.1 mg/kg, 0.1 mg/kg p.o. sub-chronic
rats [11] = test: Novel object recognition; settings: p.o.
[12] = system: Homomeric hGluK1 kainate receptors; test: Ca2+ flux assay or whole-cell patch clamp, GluK1; format: cell-based, human; settings: Ca2+ flux assay or whole-cell patch clamp (data not shown)
How it was run: as §2

hGluA4i AMPAR = hGluA4i AMPAR (Homo sapiens, UniProt P48058); test: Intracellular Ca2+ influx assay; format: cell-based
How it was run: as §1

Solubility = format: physicochemical
pregnane X receptor = test: Pregnane X receptor activation; settings: linked to a potential for drug-drug interactions
[13] = Maximal electroshock threshold; settings: male, Lister Hooded, rat, brain, oral, 30 mg/kg
male Lister Hooded rats [14] = test: Maximal electroshock threshold
dog [15] = test: 7-day dose-range finding study, dog; format: in vivo; settings: doses of up to 1,000 mg/kg
[16] = 6-week GLP Safety and Toxicity study of UoS12258, cynomolgus monkey; format: in vivo; settings: cynomolgus monkey, in vivo, po
cynomolgus monkeys = test: as above; format: in vivo; settings: 6-week GLP
rats [17] = settings: p.o.; ref Ward et al., 2017; cited from earlier work
male Lister Hooded rats [18] = settings: ref Ward et al., 2017, cited from earlier work
rats [19] = test: 6-week GLP Safety and Toxicity study of UoS12258, rat; format: in vivo
Male Wistar rats [20] = settings: p.o.; ref Ward et al., 2017; cited from earlier work
[21] = system: native neuronal AMPARs in rat cultured hippocampal neurons; settings: rat primary hippocampal neurons; ref Ward et al., 2017; cited from earlier work
[22] = relative to positive control LY404187

Sequence of hGluA2i AMPAR (P42262 25-883 isoform P42262-2 limits assumed): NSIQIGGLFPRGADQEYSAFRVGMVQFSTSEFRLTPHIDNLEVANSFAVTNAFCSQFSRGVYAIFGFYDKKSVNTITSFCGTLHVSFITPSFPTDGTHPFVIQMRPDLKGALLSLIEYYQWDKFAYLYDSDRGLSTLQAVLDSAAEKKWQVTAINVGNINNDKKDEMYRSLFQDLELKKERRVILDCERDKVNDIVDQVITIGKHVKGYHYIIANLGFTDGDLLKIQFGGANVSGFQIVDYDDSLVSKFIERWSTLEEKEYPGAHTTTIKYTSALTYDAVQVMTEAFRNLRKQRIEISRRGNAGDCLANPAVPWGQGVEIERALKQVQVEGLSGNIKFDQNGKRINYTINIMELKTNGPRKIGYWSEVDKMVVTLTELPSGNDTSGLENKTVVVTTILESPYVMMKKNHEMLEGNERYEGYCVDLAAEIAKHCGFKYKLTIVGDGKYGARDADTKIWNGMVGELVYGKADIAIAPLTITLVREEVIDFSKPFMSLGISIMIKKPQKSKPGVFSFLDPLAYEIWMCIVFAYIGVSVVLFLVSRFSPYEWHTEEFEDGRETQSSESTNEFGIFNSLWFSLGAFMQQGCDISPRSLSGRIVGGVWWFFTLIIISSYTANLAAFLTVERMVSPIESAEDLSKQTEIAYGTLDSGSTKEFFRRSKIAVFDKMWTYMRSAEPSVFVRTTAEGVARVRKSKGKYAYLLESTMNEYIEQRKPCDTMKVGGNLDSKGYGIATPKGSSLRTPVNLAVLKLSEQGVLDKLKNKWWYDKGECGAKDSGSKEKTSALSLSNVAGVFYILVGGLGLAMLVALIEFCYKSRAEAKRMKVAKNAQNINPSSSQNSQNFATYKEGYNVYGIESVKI
Sequence of rat GluA2i AMPAR (P19491 22-883 isoform P19491-2 limits assumed): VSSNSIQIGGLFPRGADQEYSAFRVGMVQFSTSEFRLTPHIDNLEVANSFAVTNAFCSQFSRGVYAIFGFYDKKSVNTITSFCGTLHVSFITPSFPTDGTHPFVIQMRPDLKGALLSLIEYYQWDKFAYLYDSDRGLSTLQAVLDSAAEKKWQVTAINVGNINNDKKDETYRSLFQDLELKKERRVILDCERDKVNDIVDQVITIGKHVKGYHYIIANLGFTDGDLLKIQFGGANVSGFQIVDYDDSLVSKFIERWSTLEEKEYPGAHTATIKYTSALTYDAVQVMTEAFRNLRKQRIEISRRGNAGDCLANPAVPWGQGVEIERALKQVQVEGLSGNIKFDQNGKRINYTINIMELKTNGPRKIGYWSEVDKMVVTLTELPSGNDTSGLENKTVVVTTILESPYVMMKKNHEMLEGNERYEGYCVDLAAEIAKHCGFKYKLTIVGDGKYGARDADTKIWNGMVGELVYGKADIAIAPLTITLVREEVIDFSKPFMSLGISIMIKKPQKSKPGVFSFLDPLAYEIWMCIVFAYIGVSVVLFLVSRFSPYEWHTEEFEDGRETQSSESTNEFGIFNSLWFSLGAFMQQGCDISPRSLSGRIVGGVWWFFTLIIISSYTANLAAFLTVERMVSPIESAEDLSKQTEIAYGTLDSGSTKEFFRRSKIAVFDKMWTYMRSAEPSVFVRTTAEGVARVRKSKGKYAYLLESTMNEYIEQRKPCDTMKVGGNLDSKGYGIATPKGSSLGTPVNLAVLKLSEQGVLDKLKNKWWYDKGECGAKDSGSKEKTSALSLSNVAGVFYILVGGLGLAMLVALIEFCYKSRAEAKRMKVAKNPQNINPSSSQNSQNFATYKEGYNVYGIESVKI
Sequence of hGluA3i AMPAR (P42263 29-894 isoform P42263-2 limits assumed): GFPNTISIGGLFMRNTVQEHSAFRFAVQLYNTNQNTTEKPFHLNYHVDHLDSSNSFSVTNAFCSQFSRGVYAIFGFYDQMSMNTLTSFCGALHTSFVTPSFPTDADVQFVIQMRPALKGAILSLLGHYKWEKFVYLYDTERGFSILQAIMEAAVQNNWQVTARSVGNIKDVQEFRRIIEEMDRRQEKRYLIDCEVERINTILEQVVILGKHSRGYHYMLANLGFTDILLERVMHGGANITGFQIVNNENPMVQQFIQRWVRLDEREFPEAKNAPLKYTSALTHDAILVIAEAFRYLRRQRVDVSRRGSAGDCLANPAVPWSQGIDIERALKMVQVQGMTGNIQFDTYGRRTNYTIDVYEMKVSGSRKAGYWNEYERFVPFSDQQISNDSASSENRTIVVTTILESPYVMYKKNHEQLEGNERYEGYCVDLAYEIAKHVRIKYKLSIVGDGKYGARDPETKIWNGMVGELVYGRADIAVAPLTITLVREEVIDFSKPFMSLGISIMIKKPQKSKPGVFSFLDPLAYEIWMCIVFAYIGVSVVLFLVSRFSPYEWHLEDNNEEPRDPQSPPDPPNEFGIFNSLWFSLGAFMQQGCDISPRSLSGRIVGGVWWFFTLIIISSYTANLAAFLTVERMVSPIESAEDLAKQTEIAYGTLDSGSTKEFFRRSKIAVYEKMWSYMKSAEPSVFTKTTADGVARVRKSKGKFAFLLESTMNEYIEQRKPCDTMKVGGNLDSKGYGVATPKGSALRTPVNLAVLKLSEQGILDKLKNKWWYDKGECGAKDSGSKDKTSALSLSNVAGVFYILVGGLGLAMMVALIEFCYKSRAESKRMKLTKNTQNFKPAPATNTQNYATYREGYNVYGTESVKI
Sequence of hGluA2 AMPARs (P42262 25-883 isoform P42262-2 limits assumed): as the sequence (P42262 25-883 isoform P42262-2 limits assumed) above
Sequence of hGluA4i AMPAR (P48058 21-902): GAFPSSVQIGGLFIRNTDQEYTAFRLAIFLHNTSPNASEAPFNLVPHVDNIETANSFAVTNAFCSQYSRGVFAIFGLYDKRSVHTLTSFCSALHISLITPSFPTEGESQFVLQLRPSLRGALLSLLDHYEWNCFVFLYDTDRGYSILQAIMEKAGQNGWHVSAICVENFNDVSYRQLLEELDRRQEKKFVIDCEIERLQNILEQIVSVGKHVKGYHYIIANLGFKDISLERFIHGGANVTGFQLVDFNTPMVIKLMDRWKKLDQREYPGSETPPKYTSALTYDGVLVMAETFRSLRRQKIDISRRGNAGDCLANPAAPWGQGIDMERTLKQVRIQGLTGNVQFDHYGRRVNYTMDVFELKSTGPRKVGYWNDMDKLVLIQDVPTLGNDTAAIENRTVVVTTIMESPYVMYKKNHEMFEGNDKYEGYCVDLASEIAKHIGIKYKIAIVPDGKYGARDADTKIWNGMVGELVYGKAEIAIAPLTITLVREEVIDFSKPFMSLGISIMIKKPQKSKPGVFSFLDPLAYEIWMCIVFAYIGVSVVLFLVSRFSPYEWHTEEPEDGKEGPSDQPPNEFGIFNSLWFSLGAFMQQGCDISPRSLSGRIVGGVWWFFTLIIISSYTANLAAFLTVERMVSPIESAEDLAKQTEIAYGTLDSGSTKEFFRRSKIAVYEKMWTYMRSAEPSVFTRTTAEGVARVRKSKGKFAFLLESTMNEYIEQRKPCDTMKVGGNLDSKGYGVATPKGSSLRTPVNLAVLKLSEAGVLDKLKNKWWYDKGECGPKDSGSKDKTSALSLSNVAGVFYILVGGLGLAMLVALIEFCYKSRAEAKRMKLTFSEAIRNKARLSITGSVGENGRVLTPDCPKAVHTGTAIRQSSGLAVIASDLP
Sequence of Homomeric human GluA1 flip isoform (hGluA1i) (P42261 19-906 isoform P42261-2 limits assumed): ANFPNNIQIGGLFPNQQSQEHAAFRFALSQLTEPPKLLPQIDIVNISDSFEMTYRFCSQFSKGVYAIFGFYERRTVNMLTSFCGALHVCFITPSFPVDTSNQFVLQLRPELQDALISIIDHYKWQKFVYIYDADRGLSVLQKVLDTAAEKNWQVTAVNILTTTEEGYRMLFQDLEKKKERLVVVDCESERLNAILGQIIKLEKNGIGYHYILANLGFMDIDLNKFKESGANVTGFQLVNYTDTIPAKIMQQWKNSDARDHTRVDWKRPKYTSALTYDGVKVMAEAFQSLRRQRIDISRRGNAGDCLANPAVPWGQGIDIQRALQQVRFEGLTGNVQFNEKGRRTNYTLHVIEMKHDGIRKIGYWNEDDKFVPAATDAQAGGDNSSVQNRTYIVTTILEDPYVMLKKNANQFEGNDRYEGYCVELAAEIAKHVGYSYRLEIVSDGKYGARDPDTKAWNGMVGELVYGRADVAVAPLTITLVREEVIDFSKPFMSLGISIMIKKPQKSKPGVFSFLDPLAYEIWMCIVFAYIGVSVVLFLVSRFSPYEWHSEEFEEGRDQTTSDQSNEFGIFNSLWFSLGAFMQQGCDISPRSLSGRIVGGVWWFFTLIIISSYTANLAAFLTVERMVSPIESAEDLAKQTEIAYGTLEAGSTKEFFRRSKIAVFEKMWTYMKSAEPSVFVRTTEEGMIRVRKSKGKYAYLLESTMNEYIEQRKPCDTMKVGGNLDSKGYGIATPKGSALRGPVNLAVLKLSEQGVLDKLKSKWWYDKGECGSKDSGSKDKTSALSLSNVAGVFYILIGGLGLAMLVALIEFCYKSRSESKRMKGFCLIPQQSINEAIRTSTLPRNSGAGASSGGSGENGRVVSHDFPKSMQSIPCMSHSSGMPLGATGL

## O=C(c1ccc(-n2nc(C(F)(F)F)c3c2CCCC3)cc1)N1CCCC1 [MDI-222, 1-[4-(1-pyrrolidinylcarbonyl)phenyl]-3-(trifluoromethyl)-4,5,6,7-tetrahydro-1H-indazole]
[1]
  Max. % response: 30 ± 2 (4) %
hGluA2i AMPAR
  EC50: 5 µM
hGluA2i AMPAR; [22]
  Max. % response: 123 ± 7% and 123 ± 7 (9) %
Male Wistar rats [2]; p.o.
  MED, reversal of scopolamine-induced deficit: 10 mg/kg
[3]
  Cmax: ~15000 ng/mL
Rat [4]
  convulsions / tolerability: did not produce convulsions
[5]
  Cmax: 13 to 17000 ng/mL
Rat [6]; 4-week study
  systemic exposure on Day 28 relative to Day 1, fold lower: up to 6 fold
Rat [6]; highest dose 800 mg/kg, 4-week GLP
  convulsions: no convulsions observed
Human GluK2 receptors
  effect on glutamate-induced currents: no effects
[7]
  concentration at 20 min: 11600 ng/g
Anaesthetised rats
  dentate gyrus population spike amplitude: 139 % of baseline
Dog [8]; 4-week study
  systemic exposure on Day 28 relative to Day 1, fold lower: ≤ 9 fold
Dog [8]; highest dose 1,000 mg/kg, 4-week GLP
  convulsions: no convulsions observed
hGluA3i AMPAR
  EC50: 31.6 µM
hGluA3i AMPAR; [22]
  Max. % response: 53 ± 3 (3) %
hGluA2 AMPARs; 100 nM
  potentiation of glutamate-evoked charge transfer (area under the curve): 121 ± 7%
hGluA2 AMPARs; 10 μM
  potentiation of glutamate-evoked charge transfer (area under the curve): 702 ± 40%
Rat GluA2i AMPAR
  EC50: 3.98 µM
Rat GluA2i AMPAR; [22]
  Max. % response: 76 ± 8 (4) %
[9]
  effect on glutamate-induced currents: no effects
[10]; 1 nM
  Charge transfer, normalised to AMPA alone: 1.14 ± 0.05
  Deactivation, normalised to AMPA alone: 1.06 ± 0.04
  Desensitisation, normalised to AMPA alone: 0.77 ± 0.10
[10]; 10 nM
  Charge transfer, normalised to AMPA alone: 1.37 ± 0.09
  Deactivation, normalised to AMPA alone: 1.19 ± 0.15
  Desensitisation, normalised to AMPA alone: 0.81 ± 0.05
[10]; 100 nM
  Charge transfer, normalised to AMPA alone: 1.33 ± 0.12
  Deactivation, normalised to AMPA alone: 1.29 ± 0.17
  Desensitisation, normalised to AMPA alone: 0.76 ± 0.03
[10]; 1 μM
  Charge transfer, normalised to AMPA alone: 1.28 ± 0.14
  Deactivation, normalised to AMPA alone: 1.33 ± 0.17
  Desensitisation, normalised to AMPA alone: 0.72 ± 0.04
[10]; 10 μM
  Charge transfer, normalised to AMPA alone: 1.62 ± 0.15
  Deactivation, normalised to AMPA alone: 2.79 ± 0.43
  Desensitisation, normalised to AMPA alone: 0.25 ± 0.08
  increase in charge transfer (maximal potentiation): 62%
[10]; AMPA 30 μM
  minimum effective concentration, charge transfer: 1 nM
  minimum effective concentration, desensitisation: 10 nM
[10]; no agonist
  inward current when applied in the absence of AMPA: did not invoke an inward current
Novel object recognition; mean blood level
  concentration at 30 min: 7 ng/mL
Novel object recognition; mean brain level
  concentration at 30 min: 9 ng/g
Rats [11]; acute single-dose
  minimal effective dose (D2 index), acute: 0.3 mg/kg
Rats [11]; sub-chronic (7-day) dosing
  minimal effective dose, sub-chronic: 0.1 mg/kg
[12]
  effect on glutamate-induced currents: no effects
hGluA4i AMPAR
  EC50: 7.94 µM
hGluA4i AMPAR; [22]
  Max. % response: 76 ± 1 (4) %
Solubility
  solubility: poor solubility
Pregnane X receptor
  pregnane X receptor: activation
[13]
  concentration at 0.5 h: ~4700 ng/g
Male Lister Hooded rats [14]; 30 mg/kg p.o.
  brain drug concentration: approximately 4.7 μg/g
Male Lister Hooded rats [14]; 3, 10 and 30 mg/kg p.o.
  CC50 lower than vehicle-treated rats: 10-15%
Male Lister Hooded rats [14]; up to 30 mg/kg p.o.
  effect on seizure threshold: did not significantly affect the seizure threshold
Dog [15]
  convulsions / tolerability: did not produce convulsions

## CC(C)S(=O)(=O)N[C@H]1Cc2ccc(-c3ccc(F)nc3)cc2C1 [UoS12258, N-[(2S)-5-(6-fluoro-3-pyridinyl)-2,3-dihydro-1H-inden-2-yl]-2-propanesulfonamide]
[16]
  NOAEL at 6 weeks: 2.5 mg/kg
Cynomolgus monkeys
  dose at which convulsions were observed: 4 mg/kg
Rats [17]
  MED, NOR following sub-chronic dosing: 0.01 mg/kg
  MED, acute-dosing NOR: 0.3 mg/kg
Male Lister Hooded rats [18]; 100 mg/kg p.o.
  brain exposure: around 5.0 μg/g
  proconvulsant effect in MEST: comparable to that of the positive control picrotoxin
Male Lister Hooded rats [18]; p.o.
  proconvulsant dose in MEST: 10 mg/kg
Rats [19]
  dose at which convulsions were observed: 10 mg/kg
Male Wistar rats [20]
  MED, reversal of scopolamine-induced deficit: 3 mg/kg
[21]
  maximal potentiation in the charge transfer: 310%

## CN1[C@@H]2C[C@@H](OC(=O)[C@H](CO)c3ccccc3)C[C@H]1[C@@H]1O[C@@H]12 [scopolamine, reference compound]
Male Wistar rats [2]; scopolamine 1 mg/kg i.p., vehicle 457 ± 83 s
  step-through latency: 157 ± 46 s
